hK5 inh = kallikrein 5 (human) inhibition; Q9Y337; recombinant hK5, fluorogenic AMC substrate cleavage; inhibition, % at 5 µM; hit rate 0.59% among 210,000;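 active = inhibition of 40% or more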;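 also: 0% = enzyme controls without compound and 100% = no-enzyme blanks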
Target sequence (Q9Y337 67-293 limits assumed): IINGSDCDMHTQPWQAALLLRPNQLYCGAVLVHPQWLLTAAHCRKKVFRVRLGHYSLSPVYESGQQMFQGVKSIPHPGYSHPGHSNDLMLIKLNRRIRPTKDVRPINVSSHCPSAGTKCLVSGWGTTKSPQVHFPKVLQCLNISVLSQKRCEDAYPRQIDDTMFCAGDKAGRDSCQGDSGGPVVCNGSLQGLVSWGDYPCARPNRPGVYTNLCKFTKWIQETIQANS
thrombin 1536 = blocks human thrombin protease activity; P00734; alpha-thrombin, Boc-VPR-AMC fluorogenic substrate cleavage; inhibition, % at 5 µM; hit rate 0.26% among 220,000; AID 1046;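 active = inhibition at or above 40%; inactive = inhibition below 40%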;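 also: 0% = enzyme with no compound and 100% = wells without enzyme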
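System: human alpha-thrombin protein; Compound dosing: one concentration per compound, 5 µM, with 0.2% DMSO; Timing: reaction at room temperature; Technique: AMC fluorescence, 355/460 nm; Controls: enzyme without compound as high, wells lacking enzyme as low.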
FXIIa inh = inhibitors of human coagulation factor XIIa; P00748; purified FXIIa, Boc-QGR-AMC fluorogenic substrate, 2 h; inhibition, % at 5 µM; hit rate 0.3% among 220,000; AID 800; in the data active = inhibition above about 40%;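 also: 0% = enzyme with no compound and 100% = blank without enzyme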
Wee1 stabilizer = inhibitors of human Wee1 degradation; P30291; HeLa Luc-Wee1K328M stability, luciferase luminescence; 100% = proteasome inhibitor MG132 effect; reporter increase, % at 5 µM; hit rate 1.2% among 220,000; AID 1321;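 active = activation above the mean of all tested compounds plus 3 SD, set per screening run, cut at about 8.8% in these data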;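 also: cells exposed to compound for 20 h before luminescence read; 0% = DMSO alone and 100% = MG132 at 30 µM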
FXIa inh 1536 = inhibitors of human coagulation factor XIa; P03951; purified FXIa, Boc-Glu-Ala-Arg-AMC fluorogenic substrate; inhibition, % at 5 µM; hit rate 0.14% among 220,000; AID 798;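 active = inhibition of at least 40%; inactive = inhibition below 40%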;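 also: fluorescence of freed AMC excited at 355 nm; 0% = enzyme without compound and 100% = no enzyme blank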
Platelet DG rel = platelet dense granule release activity. human platelet-rich plasma, SFLLRN dense granule ATP release, luminescence. hit rate 0.22% among 300,000. inhibition, %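 (compounds screened at 7.5 µM in platelet-rich plasma)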;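 active = mean replicate score, as percent of positive control, at or above 50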
* hit, by the source's call; · = no result shown. A selection: hits, their analogues and other compounds. The true share with any hit is near 1.8%.

SMILES	hK5 inh	thrombin 1536	FXIIa inh	Wee1 stabilizer	FXIa inh 1536	Platelet DG rel
COc1ccc(-n2ncc(C(C)NS(=O)(=O)c3cccs3)c2C)cc1 (stereo not drawn)	·	·	·	·	·	-0.5
Cc1nc2ccccc2nc1OCc1ccc([N+](=O)[O-])cc1	-17.4	1.4	-4.4	10.1*	-3.4	2.8
CCCCNC(=S)Nc1ccc2nc3n(c(=O)c2c1)CCCCC3	-15.7	-10.3	0.5	0.0	2.2	-6.2
CCCCOC(=O)CCc1c(C)[nH]c(=O)c(C#N)c1C	-3.1	1.1	1.8	2.3	-4.8	60.8*
CCN1CCN(S(=O)(=O)c2cc(C(=O)O)ccc2Cl)CC1	18.3	4.7	29.2	9.6*	18.1	-3.6
N#Cc1c2c(c(Nc3ccc(O)cc3)n3c1nc1ccccc13)CCC2	44.2*	35.3	11.8	7.0	-0.4	8.3
COc1cc(CCN2C(=O)c3cccc4cccc(c34)C2=O)c(S(=O)(=O)NCCCO)cc1OC	3.6	3.1	10.4	-1.1	9.5	15.4
Cn1cccc1C(=O)OCC(=O)NC(=O)NC1CCCCC1	3.8	0.5	12.7	-3.1	4.0	8.2
COC(=O)c1sc(NC(=O)c2c(C)noc2C)nc1C	·	·	·	·	·	52.7*
CCCN(CCC)C(=O)Cn1ccc(=N)c2ccccc21	45.7*	34.2	16.5	-2.4	2.9	-21.1
CN(C)S(=O)(=O)c1cccc(NC(=O)CSc2nnnn2-c2ccccc2)c1	-0.9	-0.3	2.0	1.6	0.6	49.8*
CC(C)(C)NS(=O)(=O)c1ccc(NC(=O)Cc2ccccc2[N+](=O)[O-])cc1	0.3	·	4.6	-0.2	4.9	-1.4
COc1ccc(-c2c(C)nn(-c3ccccc3)c2N)cc1	-1.1	-7.9	9.9	4.8	-6.0	4.7
O=C(O)/C=C/c1cccc(NC(=O)c2ccccc2)c1	16.0	-1.2	16.0	-3.1	25.4	64.0*
COc1ccc2ncc(OC(C)=O)cc2c1	-21.5	40.1*	15.1	3.6	8.1	6.0
Cc1ccc(C(CC(=O)c2ccco2)SCCO)cc1 (stereo not drawn)	3.5	-2.8	-0.9	10.6*	7.5	-3.1
CC(=O)c1ccc(N2CCN(C(=O)/C=C/c3ccc(S(=O)(=O)N4CCOCC4)cc3)CC2)cc1	-1.9	-5.7	·	3.8	-4.6	-2.1
CNC(=S)N(Cc1ccc(Cl)cc1)Cc1cccs1	7.4	-3.7	2.9	-2.7	2.3	-31.9
Cc1nnc(NC(=O)c2ccccc2F)s1	-12.1	-4.9	11.3	2.1	6.9	-0.7
CCC(C)(C)n1nnnc1C(c1cc2ccc(OC)cc2[nH]c1=O)N1CCN(C2CCCCC2)CC1 (stereo not drawn)	57.4*	30.9	-2.7	-2.4	7.3	·
CN(C(=O)COC(=O)c1cc(S(=O)(=O)N2CCOCC2)ccc1Cl)C1CCS(=O)(=O)C1 (stereo not drawn)	·	·	·	·	·	1.9
CC(C)CCNC(=O)NC(=O)CSc1nnc(-c2ccccc2F)n1N	75.5*	23.4	-2.4	-0.7	14.3	0.1
CCc1ccccc1N(C(=O)c1snc(C(N)=O)c1N)C(C(=O)NCC1CCCO1)c1c[nH]c2ccccc12 (stereo not drawn)	·	·	·	·	·	-7.8
CCOC(=O)C1(Cc2cccc(F)c2)CCN(Cc2cnn(CC)c2C)CC1	-0.5	-8.2	9.4	-0.2	-3.9	-1.0
CN(CC(=O)Nc1ccc(N2CCOCC2)cc1)C(=O)CC(c1ccccc1)c1ccccc1	-4.4	1.0	7.5	10.1*	0.3	·
SMILES	hK5 inh	thrombin 1536	FXIIa inh	Wee1 stabilizer	FXIa inh 1536	Platelet DG rel
O=c1c2ccccc2nc2n1CCC2	59.8*	-2.1	14.0	-1.3	4.4	4.8
CCOC(=O)C1CCN(S(=O)(=O)c2ccc3c(c2)CCN3C(=O)C2CCC2)CC1	·	·	·	·	·	18.3
COC(=O)c1ccc(NS(=O)(=O)N(C)C)cc1	-0.3	3.8	16.2	1.2	3.8	-0.8
C/C(=N\OCC(=O)OCC(=O)NC(=O)c1ccc(OC(F)F)cc1)c1ccc2c(c1)OCO2	·	·	·	·	·	-7.1
COc1ccc(N=CC2=C(O)c3ccccc3C2=O)c(OC)c1	11.4	4.2	18.0	-0.1	6.7	50.9*
O=C(CNCc1cccs1)Nc1ccc(N2CCCCCC2)cc1	-4.5	-1.8	1.1	-0.7	-3.9	3.5
Cc1nn(C)c(C)c1S(=O)(=O)N1CCC(C(=O)NCCC2=CCCCC2)CC1	65.4*	41.8*	40.6*	-2.1	6.6	-12.7
